In data set [1] the target is Transient receptor potential cation channel subfamily M member 7 (Homo sapiens) (UniProt Q96QT4). The experiment in a line: Inhibition of recombinant human CHAK1 (1180 to end residues) at 10 uM using myelin basic protein as substrate measured after 40 mins in presence of [gamma33P]ATP by scintillation counting method.
The target of data set [2] is Protein kinase C beta type (Homo sapiens) (UniProt P05771). The experiment in a line: Inhibition of recombinant human PKCbeta1 (2 to end residues) at 10 uM using histone H1 as substrate measured after 40 mins in presence of [gamma33P]ATP by scintillation counting method.
Data set [3] deals with Muscle, skeletal receptor tyrosine-protein kinase (Homo sapiens) (UniProt O15146). Description: Inhibition of recombinant human MuSK (530 to end residues) at 10 uM using myelin basic protein as substrate measured after 40 mins in presence of [gamma33P]ATP by scintillation counting method.
Data set [4] has as its target Bromodomain adjacent to zinc finger domain protein 2A (Homo sapiens) (UniProt Q9UIF9). The experiment in a line: Binding affinity to human partial length BAZ2A (M1792 to L1905 residues) expressed in bacterial expression system at 1 uM by BROMOscan assay. An outline of the steps: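 BROMOscan bromodomain cross-screen run by an outside service, compound at 1 µM against 32 recombinant bromodomains. Binding given as percent of control.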

For data set [5], the species on record is Homo sapiens. Description: Inhibition of recombinant full-length human ATRIP/ATR M211T mutant at 10 uM using GST-cMyc-p53 as substrate measured after 40 mins by fluorescence assay.
Data set [6] addresses Casein kinase I isoform delta (Homo sapiens) (UniProt P48730). The experiment in a line: Inhibition of recombinant human CK1delta (1 to 294 residues) at 10 uM using KRRRALS(p)VASLPGL as substrate measured after 40 mins in presence of [gamma33P]ATP by scintillation counting method.
Data set [7] is described as follows: Lipophilicity, log D of the compound at pH 7.4 by HPLC analysis. Type of data set: physicochemical. The following applies: buffer.
A short description of data set [8]: Unbound fraction in Sprague-Dawley rat plasma at 1 uM measured after 16 hrs by equilibrium dialysis-based LC-MS/MS analysis. Type of data set: ADME, cell-free. For orientation: Equilibrium dialysis compares concentrations on both sides of a semipermeable membrane.
The target in data set [9] is Cyclin-dependent kinase 14/Cyclin-Y (Homo sapiens) (UniProt O94921+Q8ND76). The experiment in a line: Inhibition of human CDK14/cyclinY at 10 uM by radiometric method. Type of data set: protein-complex assay. An outline of the steps: (§1)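 Kinase panel of 422 kinases screened by Eurofins KinaseProfiler at a single test-compound concentration of 10 µM.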
The subject of data set [10] is Serine/threonine-protein kinase TAO3 (Homo sapiens), Q9H2K8 [UNDEFINED MUTATION]. The experiment in a line: Inhibition of human TAO3 (1 to 411 residues) using myelin basic protein as substrate measured after 40 mins in presence of [gamma33P]ATP by scintillation counting method.
For data set [11], the system named is Mast/stem cell growth factor receptor Kit (Homo sapiens), P10721 [V560G]. The experiment in a line: Inhibition of recombinant human c-Kit V560G mutant (544 to end residues) at 10 uM using GGMEDIYFEFMGGKKK as substrate measured after 40 mins in presence of [gamma33P]ATP by scintillation counting method.
For data set [12], the target named is Tyrosine-protein kinase JAK3 (Homo sapiens) (UniProt P52333). The experiment in a line: Inhibition of recombinant human JAK3 (781 to end residues) at 10 uM using GGEEEEYFELVKKKK as substrate measured after 40 mins in presence of [gamma33P]ATP by scintillation counting method.
Tyrosine-protein kinase JAK3 (Homo sapiens), sequence (P52333 whole entry): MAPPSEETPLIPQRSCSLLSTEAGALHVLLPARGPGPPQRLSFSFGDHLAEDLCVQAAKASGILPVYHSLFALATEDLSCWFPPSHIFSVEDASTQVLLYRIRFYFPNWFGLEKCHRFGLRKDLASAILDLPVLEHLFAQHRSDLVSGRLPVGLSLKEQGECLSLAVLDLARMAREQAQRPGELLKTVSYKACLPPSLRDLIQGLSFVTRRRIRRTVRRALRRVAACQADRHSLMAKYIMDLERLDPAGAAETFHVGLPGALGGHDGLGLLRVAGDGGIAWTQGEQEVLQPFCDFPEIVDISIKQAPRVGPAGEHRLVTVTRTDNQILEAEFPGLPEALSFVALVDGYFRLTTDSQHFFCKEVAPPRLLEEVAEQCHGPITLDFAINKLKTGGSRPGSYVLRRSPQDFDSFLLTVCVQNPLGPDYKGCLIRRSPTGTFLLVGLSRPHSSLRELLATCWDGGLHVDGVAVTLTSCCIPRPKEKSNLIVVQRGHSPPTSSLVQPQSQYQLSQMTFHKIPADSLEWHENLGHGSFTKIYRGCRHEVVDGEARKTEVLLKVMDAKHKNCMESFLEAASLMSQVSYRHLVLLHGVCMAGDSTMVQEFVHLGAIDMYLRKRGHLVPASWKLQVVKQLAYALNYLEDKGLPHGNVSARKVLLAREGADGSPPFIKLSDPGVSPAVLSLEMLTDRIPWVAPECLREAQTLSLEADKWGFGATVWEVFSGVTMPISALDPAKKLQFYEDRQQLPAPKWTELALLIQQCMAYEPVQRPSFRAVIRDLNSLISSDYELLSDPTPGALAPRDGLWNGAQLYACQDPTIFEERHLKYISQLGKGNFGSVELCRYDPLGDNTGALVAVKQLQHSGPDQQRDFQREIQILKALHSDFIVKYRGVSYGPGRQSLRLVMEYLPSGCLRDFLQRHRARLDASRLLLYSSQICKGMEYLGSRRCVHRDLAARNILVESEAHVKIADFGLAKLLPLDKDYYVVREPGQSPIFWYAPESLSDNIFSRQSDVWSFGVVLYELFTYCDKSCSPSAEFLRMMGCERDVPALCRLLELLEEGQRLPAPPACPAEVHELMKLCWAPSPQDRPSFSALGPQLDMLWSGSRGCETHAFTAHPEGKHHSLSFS
In data set [13] the target is CDK6/cyclin D3 (Homo sapiens) (UniProt P30281+Q00534). The experiment in a line: Inhibition of recombinant full-length human CDK6/cyclin D3 at 10 uM using histone H1 as substrate measured after 40 mins in presence of [gamma33P]ATP by scintillation counting method. It is filed as protein-complex assay.
For data set [14], the target named is ATPase family AAA domain-containing protein 2 (Homo sapiens) (UniProt Q6PL18). The experiment in a line: Binding affinity to human N-terminal His-tagged ATAD2 assessed as change in melting temperature at 10 uM by SYPRO orange dye-based fluorescence assay. In outline:
(§2)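 Thermal shift with His-tagged human bromodomain at 2 μM final in 10 mM HEPES pH 7.5, 500 mM NaCl. Compound at 10 μM final with 0.1% DMSO; SYPRO Orange at 1:1000. Equilibrated 3 min at 25 °C, then heated from 25 to 95 °C at 1 °C/min. Melting temperature shift taken from fluorescence; at least duplicate.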

The target of data set [15] is Bromodomain and PHD finger-containing protein 3 (Homo sapiens) (UniProt Q9ULD4). The experiment in a line: Binding affinity to human N-terminal His-tagged BRPF3 assessed as change in melting temperature at 10 uM by SYPRO orange dye-based fluorescence assay. In outline:
as §2

Data set [16] deals with Beta-adrenergic receptor kinase 1 (Homo sapiens) (UniProt P25098). Description: Inhibition of recombinant full-length human GRK2 at 10 uM using casein as substrate measured after 40 mins in presence of [gamma33P]ATP by scintillation counting method.
For data set [17], the system named is Tyrosine-protein kinase BTK (Homo sapiens), Q06187 [R28H]. The experiment in a line: Inhibition of full-length recombinant human BTK R28H mutant at 10 uM using LSNLYHQGKFLQTFCGSPLYRRR as substrate measured after 40 mins in presence of [gamma33P]ATP by scintillation counting method. In outline: as §1
Data set [18] deals with RAC-gamma serine/threonine-protein kinase (Homo sapiens), Q9Y243 [S472D]. Description: Inhibition of recombinant full-length human PKBgamma S472D mutant (117 to end residues) at 10 uM using GRPRTSSFAEGKK as substrate measured after 40 mins in presence of [gamma33P]ATP by scintillation counting method.
In data set [19] the target is [Pyruvate dehydrogenase (acetyl-transferring)] kinase isozyme 4, mitochondrial (Homo sapiens) (UniProt Q16654). The experiment in a line: Inhibition of recombinant full-length human PDHK4 at 10 uM using KKKYHGHSMSDPGVSYRT as substrate measured after 40 mins in presence of [gamma33P]ATP by scintillation counting method.
The target in data set [20] is Serine/threonine-protein kinase TAO2 (Homo sapiens) (UniProt Q9UL54). The experiment in a line: Inhibition of human TAO2 (1 to 320 residues) using myelin basic protein as substrate measured after 40 mins in presence of [gamma33P]ATP by scintillation counting method.
Serine/threonine-protein kinase TAO2 (Homo sapiens), sequence (Q9UL54 whole entry, the tested form may be a part): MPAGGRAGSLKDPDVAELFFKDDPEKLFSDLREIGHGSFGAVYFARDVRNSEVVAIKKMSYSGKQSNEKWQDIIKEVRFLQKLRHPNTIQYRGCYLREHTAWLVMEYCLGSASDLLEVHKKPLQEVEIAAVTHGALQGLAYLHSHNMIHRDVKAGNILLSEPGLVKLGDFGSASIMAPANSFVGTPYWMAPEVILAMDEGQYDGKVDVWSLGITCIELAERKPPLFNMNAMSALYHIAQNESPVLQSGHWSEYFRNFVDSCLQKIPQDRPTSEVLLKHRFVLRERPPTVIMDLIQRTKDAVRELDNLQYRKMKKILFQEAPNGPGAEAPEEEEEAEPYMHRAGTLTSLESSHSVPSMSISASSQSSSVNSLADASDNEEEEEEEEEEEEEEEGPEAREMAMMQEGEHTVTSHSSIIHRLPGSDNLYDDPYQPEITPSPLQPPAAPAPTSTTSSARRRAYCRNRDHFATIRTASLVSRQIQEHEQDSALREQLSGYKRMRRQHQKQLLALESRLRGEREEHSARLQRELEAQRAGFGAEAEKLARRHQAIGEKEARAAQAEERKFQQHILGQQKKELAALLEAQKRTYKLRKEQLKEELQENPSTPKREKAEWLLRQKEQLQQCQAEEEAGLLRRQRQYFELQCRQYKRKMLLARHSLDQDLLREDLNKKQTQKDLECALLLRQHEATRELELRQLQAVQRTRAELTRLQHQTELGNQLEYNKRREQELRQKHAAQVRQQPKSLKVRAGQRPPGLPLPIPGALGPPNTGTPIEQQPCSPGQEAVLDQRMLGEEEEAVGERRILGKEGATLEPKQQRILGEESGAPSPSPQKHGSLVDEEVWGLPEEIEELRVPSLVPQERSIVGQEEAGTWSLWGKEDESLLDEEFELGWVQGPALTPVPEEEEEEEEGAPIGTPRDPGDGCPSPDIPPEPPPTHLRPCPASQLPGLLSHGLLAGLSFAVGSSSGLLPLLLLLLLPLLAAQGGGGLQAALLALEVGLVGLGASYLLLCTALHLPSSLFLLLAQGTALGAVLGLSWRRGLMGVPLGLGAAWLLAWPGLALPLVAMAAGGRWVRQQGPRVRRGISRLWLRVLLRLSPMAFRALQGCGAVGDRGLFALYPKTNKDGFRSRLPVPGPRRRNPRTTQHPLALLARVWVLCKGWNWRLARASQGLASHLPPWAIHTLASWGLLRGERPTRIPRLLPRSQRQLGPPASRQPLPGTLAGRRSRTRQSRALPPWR
For data set [21], the species on record is Homo sapiens. Description: Inhibition of human activated Tec F514V mutant (174 to end residues) using EFPIYDFLPAKKK as substrate measured after 40 mins in presence of [gamma33P]ATP by scintillation counting method.
The target in data set [22] is Tyrosine-protein kinase ABL2 (Homo sapiens) (UniProt P42684). Description: Inhibition of recombinant human ARG (38 to end residues) at 10 uM using EAIYAAPFAKKK as substrate measured after 40 mins in presence of [gamma33P]ATP by scintillation counting method.
Tyrosine-protein kinase ABL2 (Homo sapiens), sequence (P42684 whole entry, the tested form may be a part): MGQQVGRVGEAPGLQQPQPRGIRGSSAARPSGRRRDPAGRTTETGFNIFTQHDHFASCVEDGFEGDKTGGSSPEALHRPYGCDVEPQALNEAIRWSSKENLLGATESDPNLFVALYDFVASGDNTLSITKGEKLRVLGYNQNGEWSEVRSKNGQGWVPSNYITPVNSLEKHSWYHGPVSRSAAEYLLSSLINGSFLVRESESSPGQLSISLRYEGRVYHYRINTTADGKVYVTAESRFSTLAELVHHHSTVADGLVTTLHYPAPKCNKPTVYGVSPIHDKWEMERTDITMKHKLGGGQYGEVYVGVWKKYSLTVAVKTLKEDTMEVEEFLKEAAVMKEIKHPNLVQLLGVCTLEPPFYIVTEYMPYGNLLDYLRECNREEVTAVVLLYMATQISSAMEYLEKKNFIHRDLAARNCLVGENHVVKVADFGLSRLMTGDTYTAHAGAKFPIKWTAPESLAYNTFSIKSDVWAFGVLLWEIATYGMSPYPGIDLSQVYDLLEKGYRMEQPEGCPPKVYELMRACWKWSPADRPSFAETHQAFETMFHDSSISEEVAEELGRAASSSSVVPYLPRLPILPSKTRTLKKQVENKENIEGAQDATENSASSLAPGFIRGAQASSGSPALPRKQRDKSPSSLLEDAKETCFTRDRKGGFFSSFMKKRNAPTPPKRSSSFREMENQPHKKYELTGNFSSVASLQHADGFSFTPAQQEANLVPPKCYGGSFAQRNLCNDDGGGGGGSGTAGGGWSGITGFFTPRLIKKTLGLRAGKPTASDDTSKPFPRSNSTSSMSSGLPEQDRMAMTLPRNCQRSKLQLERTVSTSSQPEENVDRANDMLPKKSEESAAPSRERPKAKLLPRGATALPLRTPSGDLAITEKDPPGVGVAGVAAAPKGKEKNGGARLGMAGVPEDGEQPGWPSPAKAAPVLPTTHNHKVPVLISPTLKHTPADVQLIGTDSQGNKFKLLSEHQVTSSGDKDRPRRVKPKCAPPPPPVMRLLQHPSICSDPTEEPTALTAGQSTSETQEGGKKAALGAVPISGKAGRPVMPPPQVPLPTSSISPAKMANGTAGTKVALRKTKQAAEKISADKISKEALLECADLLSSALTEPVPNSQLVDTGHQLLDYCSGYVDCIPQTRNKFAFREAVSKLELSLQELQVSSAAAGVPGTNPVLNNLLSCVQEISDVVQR
In data set [23] the target is Serine/threonine-protein kinase Nek9 (Homo sapiens) (UniProt Q8TD19). The experiment in a line: Inhibition of recombinant human NEK9 (1 to 324 residues) at 10 uM using myelin basic protein as substrate measured after 40 mins in presence of [gamma33P]ATP by scintillation counting method.
Data set [24] has as its target Dual specificity mitogen-activated protein kinase kinase 1 (Homo sapiens) (UniProt Q02750). The experiment in a line: Inhibition of recombinant full-length human MEK1 at 10 uM using unactive MAPK2 as substrate measured after 40 mins in presence of [gamma33P]ATP by scintillation counting method.

The source made the active and inactive calls. The rule behind the calls is not given here.

ATPase family AAA domain-containing protein 2 (Homo sapiens), sequence (Q6PL18 whole entry, the tested form may be a part): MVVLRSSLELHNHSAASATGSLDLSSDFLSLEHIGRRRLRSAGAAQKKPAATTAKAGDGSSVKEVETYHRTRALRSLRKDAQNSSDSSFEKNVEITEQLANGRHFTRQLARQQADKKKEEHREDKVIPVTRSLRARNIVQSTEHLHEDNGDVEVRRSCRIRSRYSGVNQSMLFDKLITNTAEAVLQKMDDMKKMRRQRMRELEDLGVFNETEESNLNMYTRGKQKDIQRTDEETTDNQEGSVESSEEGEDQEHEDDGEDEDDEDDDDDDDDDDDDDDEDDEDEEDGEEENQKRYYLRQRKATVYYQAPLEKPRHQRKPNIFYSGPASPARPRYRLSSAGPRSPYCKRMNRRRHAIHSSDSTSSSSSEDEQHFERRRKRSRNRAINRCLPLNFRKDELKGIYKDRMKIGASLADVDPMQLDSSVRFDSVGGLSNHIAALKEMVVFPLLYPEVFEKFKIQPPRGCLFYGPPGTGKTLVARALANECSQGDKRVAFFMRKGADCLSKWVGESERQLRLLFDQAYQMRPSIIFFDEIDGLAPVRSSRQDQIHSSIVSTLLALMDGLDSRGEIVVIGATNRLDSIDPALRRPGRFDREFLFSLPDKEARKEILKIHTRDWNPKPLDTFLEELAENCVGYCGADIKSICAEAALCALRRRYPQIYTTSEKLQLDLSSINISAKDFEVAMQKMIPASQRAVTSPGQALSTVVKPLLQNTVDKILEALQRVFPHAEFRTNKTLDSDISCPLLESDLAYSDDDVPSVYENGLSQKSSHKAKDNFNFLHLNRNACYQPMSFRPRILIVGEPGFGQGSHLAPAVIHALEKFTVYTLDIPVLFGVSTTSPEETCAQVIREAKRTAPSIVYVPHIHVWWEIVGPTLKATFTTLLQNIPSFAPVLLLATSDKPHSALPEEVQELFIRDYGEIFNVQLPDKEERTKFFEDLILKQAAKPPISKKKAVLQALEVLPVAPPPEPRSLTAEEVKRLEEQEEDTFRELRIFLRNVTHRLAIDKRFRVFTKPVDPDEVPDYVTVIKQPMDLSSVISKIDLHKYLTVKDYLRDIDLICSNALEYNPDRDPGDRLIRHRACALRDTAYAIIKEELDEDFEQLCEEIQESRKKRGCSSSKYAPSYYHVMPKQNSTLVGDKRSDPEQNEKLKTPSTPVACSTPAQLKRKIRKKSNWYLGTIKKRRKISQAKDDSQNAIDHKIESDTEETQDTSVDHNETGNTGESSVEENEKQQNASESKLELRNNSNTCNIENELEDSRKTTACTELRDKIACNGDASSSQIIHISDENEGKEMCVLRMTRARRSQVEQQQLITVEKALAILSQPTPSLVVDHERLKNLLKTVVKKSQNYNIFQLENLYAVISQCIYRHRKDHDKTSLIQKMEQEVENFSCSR

Take `CN1C[C@H](Nc2nc3cc[nH]c3c(=O)n2C)C[C@H](c2ccc3c(c2)OCCO3)C1`: the inhibition entry in [1], in data set [2], in data set [3], in data set [5], in data set [6] and in data set [9] was “inactive” in each case. Further, the inhibition result in [10], in data set [11], in data set [12], in data set [13], in data set [16] and in data set [17] was “inactive” in each case. For the same compound, the inhibition entry in data set [18], in data set [19], in [20], in data set [21], in data set [22] and in data set [23] was “inactive” in each case. Moreover, the inhibition result in data set [24] is “inactive”. In addition, the result in data set [4] was Active. In data set [7], the logD (as a rule, lipophilicity at a set pH, counting ionised and neutral species) is 1.9. The fraction unbound – broadly, the share of the substance not bound to proteins or other matrix – at 16 h, 1 µM in data set [8] amounted to 0.058. Also, the ΔTm (usually the shift of the melting midpoint relative to a reference) in data set [14] was found to be 0.3 °C; in [15], 1.7 °C.

These data come from ChEMBL document CHEMBL4350961, “Discovery of Pyrrolo[3,2- d]pyrimidin-4-one Derivatives as a New Class of Potent and Cell-Active Inhibitors of P300/CBP-Associated Factor Bromodomain” (J Med Chem, 2019).
